According to ChEMBL document CHEMBL3588823, “Design, synthesis and biological evaluation of novel 5-oxo-2-thioxoimidazolidine derivatives as potent androgen receptor antagonists” (Eur J Med Chem, 2015):

Test system: LNCaP
Experiment: Antiproliferative activity against human LNCAP cells after 3 days
Assay type: functional, cell-based
Conditions: Homo sapiens, LNCaP, 72 h; read-out: IC50
How it was run: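 LNCaP cells seeded at 10,000 per well in RPMI 1640 with 10% charcoal-stripped serum and 1% AAS, then held 3 days at 37 °C. Medium was then replaced with serial compound dilutions, either without DHT (agonism mode) or with DHT (antagonism mode).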

SMILES	IC50
COC(=O)c1ccc(N2C(=S)N(c3ccc(C#N)c(C(F)(F)F)c3)C(=O)[C@]23CCOC3)cc1F	59 nM

Biological target: T1, Androgen receptor (Homo sapiens, UniProt P10275)
T1 sequence (P10275 whole entry): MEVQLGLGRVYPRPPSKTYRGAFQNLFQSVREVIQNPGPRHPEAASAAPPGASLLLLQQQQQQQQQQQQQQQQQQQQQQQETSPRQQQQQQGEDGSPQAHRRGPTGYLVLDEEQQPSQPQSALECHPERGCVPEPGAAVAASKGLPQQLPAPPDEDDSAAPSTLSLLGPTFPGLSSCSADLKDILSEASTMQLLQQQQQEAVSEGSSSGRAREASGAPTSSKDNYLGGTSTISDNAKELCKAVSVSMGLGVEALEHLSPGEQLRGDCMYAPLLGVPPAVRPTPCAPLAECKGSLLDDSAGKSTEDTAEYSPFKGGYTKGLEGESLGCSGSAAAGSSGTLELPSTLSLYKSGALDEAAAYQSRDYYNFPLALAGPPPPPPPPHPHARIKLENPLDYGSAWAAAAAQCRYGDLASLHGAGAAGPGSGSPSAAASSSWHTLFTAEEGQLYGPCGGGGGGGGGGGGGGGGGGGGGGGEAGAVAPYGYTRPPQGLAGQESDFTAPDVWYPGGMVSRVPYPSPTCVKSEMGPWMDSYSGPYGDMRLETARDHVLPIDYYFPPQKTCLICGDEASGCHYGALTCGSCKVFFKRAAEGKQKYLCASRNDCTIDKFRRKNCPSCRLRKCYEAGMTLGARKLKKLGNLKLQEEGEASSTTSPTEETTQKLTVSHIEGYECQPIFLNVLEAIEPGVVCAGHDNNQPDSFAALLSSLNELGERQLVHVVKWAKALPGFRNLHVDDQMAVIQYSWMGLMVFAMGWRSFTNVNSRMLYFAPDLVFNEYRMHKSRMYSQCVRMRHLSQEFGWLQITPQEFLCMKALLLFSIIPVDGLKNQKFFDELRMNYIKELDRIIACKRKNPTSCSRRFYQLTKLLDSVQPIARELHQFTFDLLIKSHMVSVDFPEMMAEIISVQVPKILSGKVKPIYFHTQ
Experiment: Antagonist activity at androgen receptor (unknown origin)
Conditions: not given

SMILES	Ki
COC(=O)c1ccc(N2C(=S)N(c3ccc(C#N)c(C(F)(F)F)c3)C(=O)[C@]23CCOC3)cc1F	11.9 nM

Test system: not listed separately
Experiment: Half life in rat at 5 mg/kg, po
Assay type: ADME, organism-based
Conditions: in vivo
How it was run: (§1)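 Rats (n = 3) were given a single 5 mg/kg oral dose in 0.5% HPMC. Blood was taken into EDTA tubes at 15 and 30 min and 1, 2, 4, 8 and 24 h. Plasma was obtained by centrifugation and proteins were precipitated with acetonitrile. Bioavailability was calculated against a 1 mg/kg iv dose.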

SMILES	half-life
COC(=O)c1ccc(N2C(=S)N(c3ccc(C#N)c(C(F)(F)F)c3)C(=O)[C@]23CCOC3)cc1F	4.3 h

Test system: not listed separately
Experiment: Half life in rat at 1 mg/kg, iv
Assay type: ADME, organism-based
Conditions: in vivo
How it was run: (§2)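 Rats (n = 3) were given a single 1 mg/kg iv dose in 20% hydroxypropyl-β-cyclodextrin. Blood was taken into EDTA tubes at 5, 15 and 30 min and 1, 2, 4, 8 and 24 h. Plasma was obtained by centrifugation and proteins were precipitated with acetonitrile before analysis.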

SMILES	half-life
COC(=O)c1ccc(N2C(=S)N(c3ccc(C#N)c(C(F)(F)F)c3)C(=O)[C@]23CCOC3)cc1F	17.1 h

Test system: not listed separately
Experiment: Tmax in rat at 5 mg/kg, po
Assay type: ADME, organism-based
Conditions: in vivo
How it was run: as §1

SMILES	Tmax
COC(=O)c1ccc(N2C(=S)N(c3ccc(C#N)c(C(F)(F)F)c3)C(=O)[C@]23CCOC3)cc1F	1.67 h

Test system: not listed separately
Experiment: Tmax in rat at 1 mg/kg, iv
Assay type: ADME, organism-based
Conditions: in vivo
How it was run: as §2

SMILES	Tmax
COC(=O)c1ccc(N2C(=S)N(c3ccc(C#N)c(C(F)(F)F)c3)C(=O)[C@]23CCOC3)cc1F	4.98 min

Test system: not listed separately
Experiment: Cmax in rat at 5 mg/kg, po
Assay type: ADME, organism-based
Parameters: dose 5 mg/kg, route oral
Conditions: in vivo
How it was run: as §1

SMILES	Cmax
COC(=O)c1ccc(N2C(=S)N(c3ccc(C#N)c(C(F)(F)F)c3)C(=O)[C@]23CCOC3)cc1F	104 ng/mL

Test system: not listed separately
Experiment: Cmax in rat at 1 mg/kg, iv
Assay type: ADME, organism-based
Parameters: dose 1 mg/kg, route intravenous
Conditions: in vivo
How it was run: as §2

SMILES	Cmax
COC(=O)c1ccc(N2C(=S)N(c3ccc(C#N)c(C(F)(F)F)c3)C(=O)[C@]23CCOC3)cc1F	518 ng/mL

Test system: not listed separately
Experiment: AUC (0 to time) in rat at 5 mg/kg, po
Assay type: ADME, organism-based
Conditions: in vivo
How it was run: (§3)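 Rats (n = 3) received a single 5 mg/kg oral dose in 0.5% HPMC. EDTA blood samples were taken at 15 and 30 min and at 1, 2, 4, 8 and 24 h. Plasma was obtained by centrifugation, mixed with acetonitrile:H2O (1:1 v/v) and precipitated with acetonitrile.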

SMILES	AUC
COC(=O)c1ccc(N2C(=S)N(c3ccc(C#N)c(C(F)(F)F)c3)C(=O)[C@]23CCOC3)cc1F	570 ng·h/mL

Test system: not listed separately
Experiment: AUC (0 to time) in rat at 1 mg/kg, iv
Assay type: ADME, organism-based
Conditions: in vivo
How it was run: (§4)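 Rats (n = 3) given a single 1 mg/kg iv dose in 20% HP-b-CD. Blood was drawn into EDTA tubes at 5, 15 and 30 min and at 1, 2, 4, 8 and 24 h. Plasma was separated by centrifugation, mixed with acetonitrile:H2O (1:1 v/v) and protein-precipitated with acetonitrile.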

SMILES	AUC
COC(=O)c1ccc(N2C(=S)N(c3ccc(C#N)c(C(F)(F)F)c3)C(=O)[C@]23CCOC3)cc1F	599 ng·h/mL

Test system: not listed separately
Experiment: AUC (0 to infinity) in rat at 5 mg/kg, po
Assay type: ADME, organism-based
Parameters: dose 5 mg/kg, route oral, time infinity
Conditions: in vivo
How it was run: as §3

SMILES	AUC(0-inf)
COC(=O)c1ccc(N2C(=S)N(c3ccc(C#N)c(C(F)(F)F)c3)C(=O)[C@]23CCOC3)cc1F	576 ng·h/mL

Test system: not listed separately
Experiment: AUC (0 to infinity) in rat at 1 mg/kg, iv
Assay type: ADME, organism-based
Parameters: dose 1 mg/kg, route intravenous, time infinity
Conditions: in vivo
How it was run: as §4

SMILES	AUC(0-inf)
COC(=O)c1ccc(N2C(=S)N(c3ccc(C#N)c(C(F)(F)F)c3)C(=O)[C@]23CCOC3)cc1F	712 ng·h/mL

Test system: Rattus norvegicus
Experiment: Volume of distribution in rat at 5 mg/kg, po
Assay type: ADME, organism-based
Conditions: in vivo
How it was run: as §1

SMILES	Vd
COC(=O)c1ccc(N2C(=S)N(c3ccc(C#N)c(C(F)(F)F)c3)C(=O)[C@]23CCOC3)cc1F	53 L/kg

Test system: not listed separately
Experiment: Volume of distribution in rat at 1 mg/kg, iv
Assay type: ADME, organism-based
Conditions: in vivo
How it was run: as §2

SMILES	Vd
COC(=O)c1ccc(N2C(=S)N(c3ccc(C#N)c(C(F)(F)F)c3)C(=O)[C@]23CCOC3)cc1F	46 L/kg

Test system: not listed separately
Experiment: Clearance in rat at 5 mg/kg, po
Assay type: ADME, organism-based
Conditions: in vivo
How it was run: as §1

SMILES	CL/F
COC(=O)c1ccc(N2C(=S)N(c3ccc(C#N)c(C(F)(F)F)c3)C(=O)[C@]23CCOC3)cc1F	147 mL/min/kg

Test system: Rattus norvegicus
Experiment: Clearance in rat at 1 mg/kg, iv
Assay type: ADME, organism-based
Conditions: in vivo
How it was run: as §2

SMILES	CL
COC(=O)c1ccc(N2C(=S)N(c3ccc(C#N)c(C(F)(F)F)c3)C(=O)[C@]23CCOC3)cc1F	28.3 mL/min/kg

Test system: not listed separately
Experiment: MRT (last) in rat at 5 mg/kg, po
Assay type: ADME, organism-based
Conditions: in vivo
How it was run: as §1

SMILES	MRT last
COC(=O)c1ccc(N2C(=S)N(c3ccc(C#N)c(C(F)(F)F)c3)C(=O)[C@]23CCOC3)cc1F	4.6 h

Test system: not listed separately
Experiment: MRT (last) in rat at 1 mg/kg, iv
Assay type: ADME, organism-based
Conditions: in vivo
How it was run: as §2

SMILES	MRT last
COC(=O)c1ccc(N2C(=S)N(c3ccc(C#N)c(C(F)(F)F)c3)C(=O)[C@]23CCOC3)cc1F	4.3 h

Test system: not listed separately
Experiment: MRT (INF) in rat at 5 mg/kg, po
Assay type: ADME, organism-based
Conditions: in vivo
How it was run: as §1

SMILES	MRT inf
COC(=O)c1ccc(N2C(=S)N(c3ccc(C#N)c(C(F)(F)F)c3)C(=O)[C@]23CCOC3)cc1F	5 h

Test system: Rattus norvegicus
Experiment: MRT (INF) in rat at 1 mg/kg, iv
Assay type: ADME, organism-based
Conditions: in vivo
How it was run: as §2

SMILES	MRT
COC(=O)c1ccc(N2C(=S)N(c3ccc(C#N)c(C(F)(F)F)c3)C(=O)[C@]23CCOC3)cc1F	12.8 h

Test system: Rattus norvegicus
Experiment: Volume of distribution at steady state in rat at 5 mg/kg, po
Assay type: ADME, organism-based
Conditions: in vivo
How it was run: as §1

SMILES	Vdss
COC(=O)c1ccc(N2C(=S)N(c3ccc(C#N)c(C(F)(F)F)c3)C(=O)[C@]23CCOC3)cc1F	2 L/kg

Test system: Rattus norvegicus
Experiment: Volume of distribution at steady state in rat at 1 mg/kg, iv
Assay type: ADME, organism-based
Conditions: in vivo
How it was run: as §2

SMILES	Vdss
COC(=O)c1ccc(N2C(=S)N(c3ccc(C#N)c(C(F)(F)F)c3)C(=O)[C@]23CCOC3)cc1F	1.6 L/kg

Test system: not listed separately
Experiment: Oral bioavailability in rat at 5 mg/kg
Assay type: ADME, organism-based
Conditions: in vivo
How it was run: as §1

SMILES	bioavailability
COC(=O)c1ccc(N2C(=S)N(c3ccc(C#N)c(C(F)(F)F)c3)C(=O)[C@]23CCOC3)cc1F	19%
